What was measured:
[1] = Ratio for cytotoxicity against camptothecin resistant P388/CPT45 cells to that of parental P388 cells; assay type: functional, Mus musculus
Outline: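 Cytotoxicity after 3-day continuous exposure by tetrazolium dye conversion, read at 450 nm, in camptothecin-resistant P388/CPT45 cells and parental P388 cells; value is IC50 in P388/CPT45 divided by IC50 in P388.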

[2] = target: T1, DNA topoisomerase 1 (Homo sapiens) (UniProt P11387); assay: Ratio of effective concentration for inducing single strand breaks in the DNA substrate by topoisomerase I compared to camptothecin
T1 sequence (whole entry): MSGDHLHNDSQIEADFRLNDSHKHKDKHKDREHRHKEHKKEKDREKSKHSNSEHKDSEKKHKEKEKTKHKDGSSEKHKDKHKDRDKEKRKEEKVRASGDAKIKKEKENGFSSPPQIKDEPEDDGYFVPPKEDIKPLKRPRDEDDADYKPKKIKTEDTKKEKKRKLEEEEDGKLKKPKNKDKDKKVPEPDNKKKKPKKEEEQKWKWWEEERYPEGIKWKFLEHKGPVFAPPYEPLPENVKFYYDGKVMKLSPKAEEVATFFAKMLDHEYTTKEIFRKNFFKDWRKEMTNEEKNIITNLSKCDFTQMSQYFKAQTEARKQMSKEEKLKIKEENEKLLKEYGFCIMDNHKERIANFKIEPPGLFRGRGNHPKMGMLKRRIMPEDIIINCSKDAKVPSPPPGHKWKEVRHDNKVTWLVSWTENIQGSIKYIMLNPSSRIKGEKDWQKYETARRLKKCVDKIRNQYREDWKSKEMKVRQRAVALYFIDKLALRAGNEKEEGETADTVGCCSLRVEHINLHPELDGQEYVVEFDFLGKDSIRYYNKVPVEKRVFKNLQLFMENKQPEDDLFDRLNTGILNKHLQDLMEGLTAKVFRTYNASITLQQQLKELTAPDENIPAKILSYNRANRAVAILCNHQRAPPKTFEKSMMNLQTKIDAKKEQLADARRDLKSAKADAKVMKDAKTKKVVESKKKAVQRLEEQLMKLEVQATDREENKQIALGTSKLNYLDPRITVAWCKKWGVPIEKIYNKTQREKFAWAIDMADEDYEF
Outline: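 Topoisomerase I-mediated single-strand breaks in DNA substrate assayed by a modified Hsiang protocol; median effective concentration (EC50) for break induction divided by camptothecin EC50 measured in the same experiment.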

P388 = assay: In vitro cytotoxic concentration against P388 murine leukemia cells was determined; assay type: functional, cell-based; conditions: Mus musculus
Outline: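 P388 murine leukemia cells exposed continuously to compound for 3 days; proliferation measured by soluble tetrazolium/formazan conversion (absorbance 450 nm). IC50 = concentration reducing absorbance to 50% of untreated control cells; reported as mean.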

[3] = Volume of distribution of compound in plasma was determined at 5 mg/Kg; assay type: ADME, organism-based; conditions: mouse, read-out: Vds
[4] = Half life of compound was determined in plasma of mice at 5 mg/Kg; assay type: ADME, organism-based; conditions: mouse
Mus musculus [5] = assay: Area under curve was determined for the compound at 5 mg/Kg; assay type: ADME, organism-based; conditions: in vivo
Mus musculus [6] = assay: Inhibitory concentration of compound was determined after intravenous administration in mice after 8 hours of exposure at 5 mg/Kg; assay type: ADME, organism-based
[7] = Plasma clearance at 5 mg/Kg; assay type: ADME, organism-based; conditions: mouse
[8] = Volume of distribution of compound in plasma was determined at 24 mg/Kg; assay type: ADME, organism-based; conditions: mouse, read-out: Vds
[9] = Half life of compound was determined in plasma of mice at 24 mg/Kg; assay type: ADME, organism-based; conditions: mouse
Mus musculus [10] = assay: Inhibitory concentration of compound was determined after intravenous administration in mice after 8 hours of exposure at 24 mg/Kg; assay type: ADME, organism-based
Mus musculus [11] = assay: Area under curve was determined for the compound at 24 mg/Kg; assay type: ADME, organism-based; conditions: in vivo
[12] = Plasma clearance at 24 mg/Kg; assay type: ADME, organism-based; conditions: mouse

Ratio [2] | Compound | Ratio [1] | IC50 (P388) | other results
0.48 | CN1C(=O)c2c(c3c4cc(F)ccc4n(C4OC(CO)C(O)C(O)C4O)c3c3sc4ccc(F)cc4c23)C1=O (stereo not given) | 14.1 | 236 nM | –
0.69 | O=C1NC(=O)c2c1c1c3cc(F)c(F)cc3[nH]c1c1c2c2cc(F)c(F)cc2n1C1OC(CO)C(O)C(O)C1O (stereo not given) | 67.1 | 7 nM | –
0.09 | O=C1NC(=O)c2c1c1c3cc(F)ccc3sc1c1c2c2cc(F)ccc2n1C1OC(CO)C(O)C(O)C1O (stereo not given) | 232.5 | 10 nM | Vd [3]: 1.27 L/kg; half-life [4]: 456 min; AUC (Mus musculus [5]): 0.068 uM hr ml-1; IC50 (Mus musculus [6]): 150 nM; clearance [7]: 9.33 mL/min/kg
1 | CN1C(=O)c2c(c3c4cc(F)ccc4n(C4OC(CO)C(O)C(O)C4O)c3c3[nH]c4ccc(F)cc4c23)C1=O (stereo not given) | >10.8 | 862 nM | –
1.5 | O=C1NC(=O)c2c1c1c3ccccc3oc1c1c2c2cc(F)ccc2n1C1OC(CO)C(O)C(O)C1O (stereo not given) | 13.6 | 529 nM | –
> 600 | Cn1c2cc(F)c(F)cc2c2c3c(c4c5cc(F)c(F)cc5n(C5OC(CO)C(O)C(O)C5O)c4c21)C(=O)NC3=O (stereo not given) | >1 | > 8720 nM | –
0.22 | NN1C(=O)c2c(c3c4cc(F)ccc4n(C4OC(CO)C(O)C(O)C4O)c3c3[nH]c4ccc(F)cc4c23)C1=O (stereo not given) | 196.9 | 20 nM | –
2.2 | O=C1NC(=O)c2c1c1c3ccccc3sc1c1c2c2cc(F)ccc2n1C1OC(CO)C(O)C(O)C1O (stereo not given) | >51.3 | 155 nM | –
> 200 | O=C1NC(=O)c2c1c1c3ccc(F)cc3[nH]c1c1c2c2ccccc2n1C1OC(CO)C(O)C(O)C1O (stereo not given) | 11.4 | 98 nM | –
1.7 | O=C1NC(=O)c2c1c1c3cc(F)ccc3[nH]c1c1c2c2ccccc2n1C1OC(CO)C(O)C(O)C1O (stereo not given) | 31.7 | 101 nM | –
2 | O=C1NC(=O)c2c1c1c3ccc(F)cc3[nH]c1c1c2c2ccc(F)cc2n1C1OC(CO)C(O)C(O)C1O (stereo not given) | 8.7 | 260 nM | –
0.08 | O=C1c2c(c3c4cc(F)ccc4n(C4OC(CO)C(O)C(O)C4O)c3c3[nH]c4ccc(F)cc4c23)C(=O)N1O (stereo not given) | 19.6 | 35 nM | –
6.6 | O=C1NC(=O)c2c1c1c3ccccc3[nH]c1c1c2c2cc(F)ccc2n1C1OC(CO)C(O)C(O)C1O (stereo not given) | >9.5 | 1040 nM | –
0.27 | O=C1NC(=O)c2c1c1c3cc(F)ccc3oc1c1c2c2cc(F)ccc2n1C1OC(CO)C(O)C(O)C1O (stereo not given) | 63.7 | 114 nM | –
0.22 | O=C1NC(=O)c2c1c1c3cc(F)ccc3[nH]c1c1c2c2cc(F)ccc2n1C1OC(CO)C(O)C(O)C1O (stereo not given) | 182.7 | – | Vd [8]: 0.1 L/kg; half-life [9]: 96 min; IC50 (Mus musculus [10]): 860 nM; AUC (Mus musculus [11]): 0.17 uM hr ml-1; clearance [12]: 3.6 mL/min/kg
3.1 | O=C1NC(=O)c2c1c1c3ccccc3[nH]c1c1c2c2ccc(F)cc2n1C1OC(CO)C(O)C(O)C1O (stereo not given) | 4.6 | 392 nM | –

Compound | Ratio [2] | Ratio [1] | IC50 (P388) | other results
O=C1NC(=O)c2c1c1c3cccc(Cl)c3[nH]c1c1c2c2cccc(Cl)c2n1C1OC(CO)C(O)C(O)C1O (stereo not given) | > 500 | 1.26 | 540 nM | –

— ChEMBL document CHEMBL1149111, “Design and synthesis of a fluoroindolocarbazole series as selective topoisomerase I active agents. Discovery of water-soluble 3,9-difluoro-12,13-dihydro-13-[6-amino-beta-D-glucopyranosyl]-5H,13H-benzo[b]- thienyl[2,3-a]pyrrolo[3,4-c]carbazole- 5,7(6H)-dione (BMS-251873) with curative antitumor …” (J Med Chem, 2004)
